In ChEMBL document CHEMBL1140294 (J Med Chem, 2005):

Legend:
Type in all cases: cell-based
[1] = molecular target: T1, ATP-dependent translocase ABCB1 (Homo sapiens, UniProt P08183); assay: Reversal of P-gp-mediated multidrug resistance in doxorubicin-resistant human K562 cells assessed as increase in nuclear pirarubicin concentration
[2] = molecular target: T1, ATP-dependent translocase ABCB1; assay: Reversal of P-gp-mediated multidrug resistance in doxorubicin-resistant human K562 cells assessed as drug concentration causing half-maximal increase in nuclear pirarubicin concentration; details: read-out: Activity
[3] = molecular target: T1, ATP-dependent translocase ABCB1; assay: Reversal of P-gp-mediated multidrug resistance in human K562 cells assessed as drug concentration causing 40% increase in nuclear pirarubicin concentration
Method in brief: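 Doxorubicin-resistant K 562 cells in exponential phase. Pirarubicin uptake monitored by fluorescence at 590 nm (ex 480 nm) in HEPES buffer (pH 7.25) at 37 °C. The reported value, [I]0.5, is the modulator concentration giving a 40% increase in nuclear pirarubicin concentration (α = 0.4).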

T1 sequence (P08183 whole entry): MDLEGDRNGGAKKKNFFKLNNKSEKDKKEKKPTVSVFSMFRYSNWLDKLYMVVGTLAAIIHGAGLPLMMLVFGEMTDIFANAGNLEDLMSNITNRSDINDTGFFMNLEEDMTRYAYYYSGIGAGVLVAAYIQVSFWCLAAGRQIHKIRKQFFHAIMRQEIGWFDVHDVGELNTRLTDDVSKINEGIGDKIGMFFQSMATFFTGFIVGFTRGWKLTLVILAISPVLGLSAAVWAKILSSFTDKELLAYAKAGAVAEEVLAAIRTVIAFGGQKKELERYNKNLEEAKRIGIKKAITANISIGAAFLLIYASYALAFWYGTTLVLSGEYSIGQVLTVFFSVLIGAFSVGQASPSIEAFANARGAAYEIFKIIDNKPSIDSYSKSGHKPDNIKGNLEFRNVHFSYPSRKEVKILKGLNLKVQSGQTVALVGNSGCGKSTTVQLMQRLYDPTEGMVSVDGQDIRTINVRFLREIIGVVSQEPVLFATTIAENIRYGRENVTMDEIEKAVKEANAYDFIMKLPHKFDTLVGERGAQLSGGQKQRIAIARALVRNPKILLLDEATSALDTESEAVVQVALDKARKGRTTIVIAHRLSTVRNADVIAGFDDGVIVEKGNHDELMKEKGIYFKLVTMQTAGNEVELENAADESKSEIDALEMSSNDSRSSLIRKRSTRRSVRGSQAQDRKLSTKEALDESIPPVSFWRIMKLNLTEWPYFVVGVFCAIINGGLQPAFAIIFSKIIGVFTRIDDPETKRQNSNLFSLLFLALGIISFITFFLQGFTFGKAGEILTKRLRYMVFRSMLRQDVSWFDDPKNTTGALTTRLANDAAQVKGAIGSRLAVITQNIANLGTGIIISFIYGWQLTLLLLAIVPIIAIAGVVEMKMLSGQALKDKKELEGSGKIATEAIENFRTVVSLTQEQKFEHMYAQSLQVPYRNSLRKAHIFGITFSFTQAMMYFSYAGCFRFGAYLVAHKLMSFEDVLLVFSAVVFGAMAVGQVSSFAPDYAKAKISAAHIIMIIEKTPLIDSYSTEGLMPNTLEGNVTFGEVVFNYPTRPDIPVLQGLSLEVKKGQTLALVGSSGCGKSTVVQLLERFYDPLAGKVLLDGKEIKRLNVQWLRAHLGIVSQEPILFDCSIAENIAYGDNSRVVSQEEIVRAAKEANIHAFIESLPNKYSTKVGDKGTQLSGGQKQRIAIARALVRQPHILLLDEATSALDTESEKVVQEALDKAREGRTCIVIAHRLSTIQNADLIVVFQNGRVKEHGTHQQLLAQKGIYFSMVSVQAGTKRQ

Row | SMILES | Alpha max [1] | EC50 [2] [nM] | Activity [3] [µM]
1 | COc1cc(/C=C/C(=O)OCCCCCCN(C)CCCCCCOC(=O)c2cc(OC)c(OC)c(OC)c2)cc(OC)c1OC | 0.6 | 2000 | –
2 | COc1cc(/C=C/C(=O)OCCCCCCCN(C)CCCCCCCOC(=O)c2c3ccccc3cc3ccccc23)cc(OC)c1OC | 0.55 | 150 | –
3 | COc1cc(/C=C/C(=O)OCCN(C)CCOC(=O)c2ccc(OC)c(OC)c2OC)cc(OC)c1OC | 0.8 | 6400 | –
4 | COc1cc(/C=C/C(=O)OCCN(C)CCOC(=O)c2ccccc2)cc(OC)c1OC | 0.86 | 3700 | –
5 | COc1cc(/C=C/C(=O)OCCOCCN(C)CCOCCOC(=O)c2cc(OC)c(OC)c(OC)c2)cc(OC)c1OC | 0.9 | 4200 | –
6 | COc1cc(/C=C/C(=O)OCCN(C)CCOC(=O)C2c3ccccc3-c3ccccc32)cc(OC)c1OC | 0.7 | 800 | –
7 | COc1cc(/C=C/C(=O)OCCCN(C)CCN(C)CCCOC(=O)/C=C/c2cc(OC)c(OC)c(OC)c2)cc(OC)c1OC | 0.8 | 2600 | –
8 | COc1cc(/C=C/C(=O)OCCCCCN(C)CCCCCOC(=O)C2c3ccccc3-c3ccccc32)cc(OC)c1OC | 0.83 | 110 | –
9 | COc1cc(/C=C/C(=O)OCCCN2CCN(CCCOC(=O)/C=C/c3cc(OC)c(OC)c(OC)c3)CC2)cc(OC)c1OC | 0.8 | 370 | –
10 | COc1cc(/C=C/C(=O)OCCCCCCN(C)CCCCCCOC(=O)c2c3ccccc3cc3ccccc23)cc(OC)c1OC | 0.68 | 610 | –
11 | COc1cc(/C=C/C(=O)OCCCN(C)CCN(C)CCCOC(=O)c2cc(OC)c(OC)c(OC)c2)cc(OC)c1OC | 0.78 | 1300 | –
12 | COc1cc(/C=C/C(=O)OCCCCCN(C)CCCCCOC(=O)c2c3ccccc3cc3ccccc23)cc(OC)c1OC | 0.8 | 100 | –
13 | COc1ccc(C(C#N)(CCC(=O)OCCCNCCCOC(=O)c2c3ccccc3cc3ccccc23)C(C)C)cc1OC (stereo unspecified) | 0.9 | 2100 | –
14 | COc1cc(/C=C/C(=O)OCCCN2CCN(CCCOC(=O)c3cc(OC)c(OC)c(OC)c3)CC2)cc(OC)c1OC | 0.61 | 380 | –
15 | COc1cc(/C=C/C(=O)OCCCCCCCN(C)CCCCCCCOC(=O)c2cc(OC)c(OC)c(OC)c2)cc(OC)c1OC | 0.55 | 1000 | –
16 | COc1ccc(C(C#N)(CCC(=O)OCCCN(C)CCN(C)CCCOC(=O)c2c3ccccc3cc3ccccc23)C(C)C)cc1OC (stereo unspecified) | 0.74 | 400 | –
17 | COc1cc(/C=C/C(=O)OCCN(C)CCOC(=O)c2cc(OC)c(OC)c(OC)c2)cc(OC)c1OC | 0.86 | 3100 | –

Row | SMILES | Alpha max [1] | EC50 [2] [nM] | Activity [3] [µM]
18 | COc1cc(/C=C/C(=O)OCCCN2CCN(CCCOC(=O)c3c4ccccc4cc4ccccc34)CC2)cc(OC)c1OC | 0.9 | 160 | –
19 | COc1ccc(C(C#N)(CCC(=O)OCCCN2CCN(CCCOC(=O)c3c4ccccc4cc4ccccc34)CC2)C(C)C)cc1OC (stereo unspecified) | 0.65 | 620 | –
20 | CN(CCCOC(=O)c1c2ccccc2cc2ccccc12)CCN(C)CCCOC(=O)c1c2ccccc2cc2ccccc12 | 0.5 | – | 0.8
21 | COc1cc(/C=C/C(=O)OCCCN2CCN(CCCOC(=O)C3c4ccccc4-c4ccccc43)CC2)cc(OC)c1OC | 0.7 | 230 | –
22 | COc1cc(/C=C/C(=O)OCCCN(C)CCCOC(=O)c2c3ccccc3cc3ccccc23)cc(OC)c1OC | 0.78 | 180 | –
23 | COc1cc(/C=C/C(=O)OCCOCCNCCOCCOC(=O)c2cc(OC)c(OC)c(OC)c2)cc(OC)c1OC | 1 | 7000 | –
24 | COc1cc(/C=C/C(=O)OCCCCCN(C)CCCCCOC(=O)c2cc(OC)c(OC)c(OC)c2)cc(OC)c1OC | 0.84 | 800 | –
25 | COc1cc(/C=C/C(=O)OCCCNCCCOC(=O)c2cc(OC)c(OC)c(OC)c2)cc(OC)c1OC | 1 | 500 | –
26 | COc1ccc(C(C#N)(CCCN(C)c2c3ccccc3cc3ccccc23)C(C)C)cc1OC (stereo unspecified) | 0.7 | 50 | –
27 | COc1cc(/C=C/C(=O)OCCOCCN(C)CCOCCOC(=O)c2c3ccccc3cc3ccccc23)cc(OC)c1OC | 0.84 | 170 | –
28 | COc1cc(/C=C/C(=O)OCCN(C)CCOC(=O)c2c3ccccc3cc3ccccc23)cc(OC)c1OC | 0.84 | 1000 | –
29 | O=C(OCCCN1CCN(CCCOC(=O)c2c3ccccc3cc3ccccc23)CC1)c1c2ccccc2cc2ccccc12 | 0.5 | – | 2.5
30 | COc1cc(/C=C/C(=O)OCCCN(C)CCN(C)CCCOC(=O)c2c3ccccc3cc3ccccc23)cc(OC)c1OC | 0.7 | 190 | –
31 | COc1cc(/C=C/C(=O)OCCCN(C)CCN(C)CCCOC(=O)C2c3ccccc3-c3ccccc32)cc(OC)c1OC | 0.64 | 570 | –
32 | COc1cc(/C=C/C(=O)OCCCN(C)CCCOC(=O)c2cc(OC)c(OC)c(OC)c2)cc(OC)c1OC | 0.9 | 600 | –
33 | COc1cc(/C=C/C(=O)OCCCNCCCOC(=O)c2c3ccccc3cc3ccccc23)cc(OC)c1OC | 0.74 | 210 | –
